Assay outcomes (PubChem BioAssay)
The list is not random: actives were taken first. Their share in the collection is about 2.4%.
SIAE primary = human SIAE inhibitors, primary screen, biochemical, fluorescence polarization, FP-Rh probe, 1536-well HTS; SIAE FP-Rh probe binding; hit rate 0.69% among 370,000; inhibition, % at 9.66 µM; Sialate O-acetylesterase (Homo sapiens), Q9HAT2;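 active means inhibition above a cutoff: mean of compounds within the control limits plus 3 SD of those, cut at about 17% in these data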;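 further: 0% = plate median of compound wells and 100% = probe without SIAE protein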
ABHD4 inh = ABHD4 inhibitors, primary screen, biochemical, fluorescence polarization, mouse | purified mABHD4, FP-Rh probe fluorescence polarization | inhibition, % at 8.92 µM | hit rate 0.54% among 370,000;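 active means inhibition exceeding the mean over every tested compound plus 3 SD, cut at about 30% in these data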;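 further: 0% = plate median of compound wells and 100% = S159A mutant with DMSO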
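System: mouse ABHD4 enzyme, wild type / Medium: HEPES pH 7.0, NaCl, Pluronic buffer / Reagent: FP-Rh activity-based fluorescent probe / Control set: S159A mutant high control, sample median low control / Detection: fluorescence polarization with parallel and perpendicular emission, 525/598 nm / Schedule: 45 min + 60 min at 25 °C / Compound dosing: 8.92 µM, single dose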
PRMT1 FP inh = PRMT1 methyltransferase inhibitors, primary screen, biochemical, fluorescence polarization; hit rate 1.3% among 370,000; recombinant PRMT1, activity-based probe fluorescence polarization; inhibition, % at 2.79 µM; Protein arginine N-methyltransferase 1 (Homo sapiens), Q99873;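 active means inhibition above about 21% made by adding two undisclosed values, limit read from the data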
HTRA1 inhibitor = HTRA1 serine protease inhibitors, primary screen, biochemical, fluorescence polarization, HTS | inhibition, % at 5.96 µM | recombinant HTRA1, FP-rhodamine activity-based probe | Q92743 | AID 504803, 2011 | hit rate 0.5% among 340,000; in the data active means inhibition above about 36%;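 further: 0% = enzyme with DMSO and 100% = wells lacking enzyme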
JMJD2C inh = inhibitors of GASC-1 histone demethylase, primary screen, biochemical, fluorescence, DELFIA europium | Lysine-specific demethylase 4C (Homo sapiens), Q9H3R0 | hit rate 0.069% among 330,000 | GST-JMJD2C(1-420) H3K9me3 demethylation | AID 2099, 2009 | inhibition, % at 2.35 µM;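 active means more than half of a compound's replicate wells show inhibition beyond 50%, single wells judged on their own value; inconclusive means some, but no more than half, of replicates pass 50% inhibition; inactive means no replicate passes 50% inhibition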;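 further: signal counts dimethyl H3K9 product captured on neutravidin plate; 0% = median of DMSO wells and 100% = 0.3 times that DMSO median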
Target sequence (Q9H3R0 1-420 limits assumed): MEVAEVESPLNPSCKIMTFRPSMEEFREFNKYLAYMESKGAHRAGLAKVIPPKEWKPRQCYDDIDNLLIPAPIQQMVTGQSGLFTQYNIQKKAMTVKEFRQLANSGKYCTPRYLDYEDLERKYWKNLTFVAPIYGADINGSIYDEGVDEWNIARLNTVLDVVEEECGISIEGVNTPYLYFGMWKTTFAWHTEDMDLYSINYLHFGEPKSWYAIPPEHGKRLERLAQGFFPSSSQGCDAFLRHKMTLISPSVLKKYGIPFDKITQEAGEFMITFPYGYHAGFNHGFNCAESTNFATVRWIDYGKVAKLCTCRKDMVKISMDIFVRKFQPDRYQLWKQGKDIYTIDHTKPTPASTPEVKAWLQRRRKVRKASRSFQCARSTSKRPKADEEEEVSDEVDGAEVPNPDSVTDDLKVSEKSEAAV
HTRA1 conf = HTRA1 protease inhibitors, retest, confirmation, biochemical, fluorescence polarization. recombinant HTRA1, FP-rhodamine activity-based probe. shares compounds with HTRA1 inhibitor. hit rate 66% among 1,600. inhibition, % at 5.96 µM;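 active means mean inhibition over three repeats above a set limit taken from the earlier primary screen, cut at about 37% in these data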;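 further: 0% = HTRA1 with DMSO and 100% = wells lacking HTRA1; inhibitors block probe binding so polarization drops and inhibition rises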
Starred values were filed as active, the others as inactive; ? = inconclusive; . = no result given.

SMILES	SIAE primary	ABHD4 inh	PRMT1 FP inh	HTRA1 inhibitor	JMJD2C inh	HTRA1 conf
COc1ccc2c(c1)NC(C)(C)C=C2C	10.6	13.6	4.2	45.5*	-3.6	5.3
CCCCN1C(=O)N2Cc3ccccc3C2CS1(=O)=O (stereo not drawn)	-3.7	-5.4	0.3	.	.	.
COc1ccc(-c2cc(=O)c3c(O)cc(O)cc3o2)cc1	-19.6	-0.6	5.1	-8.5	.	.
O=C(O)C1OC(Oc2cc3oc(-c4ccccc4)cc(=O)c3c(O)c2O)C(O)C(O)C1O (stereo not drawn)	4.9	21.0	27.5*	44.6*	-1.6	42.7*
COc1cccc(-c2nc(NCc3cccnc3)c3ccccc3n2)c1O	1.9	25.8	2.7	2.6	-14.5	.
CCOC(=O)CC[C@@]1(C(=O)OCC)C[C@@H](CC(=O)N2CCN(C(=O)c3ccco3)CC2)C(=O)N2CCCC=C21	-0.1	5.7	-5.0	.	.	.
S=C(NCCc1ccccc1)N1CCC2CC1c1cc(-c3ccc4c(c3)OCO4)ccc12 (stereo not drawn)	-19.6	-3.2	0.0	.	.	.
C=CCN(C(=O)[C@@H](C1CC1)[C@@H](O)c1ccc(Cl)cc1)c1ccccc1	1.3	-5.1	0.4	.	.	.
CCn1c(=O)c([N+](=O)[O-])c(Cl)c2ccccc21	.	.	.	10.1	31.4	.
COc1ccc2c(c1O)-c1ccccc1CCN(C)C2	10.6	4.9	-1.9	1.8	-9.9	.
O=C(N[C@@H]1C[C@@H]2O[C@@H](CO)CC[C@@H]2O[C@@H]1CCc1ccc(-c2ccccc2)cc1)c1cnccn1	-7.1	-11.8	7.0	.	.	.
Cc1ccc(C(=O)Nc2nnc(CC(=O)N/N=C/c3ccc(O)c(O)c3)s2)cc1	4.0	13.6	-2.3	47.6*	-49.8	64.0*
COC(=O)c1ccc(S(=O)(=O)N2CCC(NC(=O)COc3ccc(F)cc3)CC2)cc1	-1.1	-2.6	-0.9	.	.	.
Cc1ccc(C(c2cc(Cl)c3cccnc3c2O)N2CCN(C)CC2)cc1 (stereo not drawn)	.	.	.	57.0*	-10.4	69.6*
CCOC(=O)C1=NN(C(=O)c2ccc(C)cc2)C(O)(c2ccc(Cl)cc2)C1 (stereo not drawn)	1.4	10.1	0.1	60.1*	7.6	72.0*
CN(C)Cc1c(O)ccc2c(=O)c(-c3ccc(Cl)cc3)coc12	-4.2	2.3	-1.0	3.1	8.5	.
CN1CCN(C(c2ccccn2)c2cc(Cl)c3cccnc3c2O)CC1 (stereo not drawn)	10.8	10.7	3.5	39.4*	-6.8	65.6*
CCCCc1c(O)nc(SCC(=O)c2ccccc2)n(-c2ccccc2C)c1=O	0.0	-4.8	17.1	-5.9	-2.1	.
COc1ccc2c(c1)sc(N)[n+]2Cc1cc(C)cc2cccnc12	-8.2	2.4	1.6	-0.7	-0.3	.
CCc1ccc(CNc2ccc(N3CCN(C(C)=O)CC3)cc2)cc1	8.1	27.3	5.8	42.5*	-12.8	4.2
Brc1ccc(CSc2nnc(SCc3ccccc3)s2)cc1	-1.5	0.4	3.1	.	.	.
COc1ccc(Nc2nc3ccccc3s2)cc1	5.8	2.4	2.2	5.6	0.3	.
c1ccc(CNc2ccc(N3CCOCC3)cc2)cc1	14.4	26.3	8.2	52.1*	10.3	16.8
Oc1ccccc1NCC(O)Cn1ccc2ccccc21 (stereo not drawn)	10.2	26.6	7.8	53.9*	48.9	20.7
COC(=O)[C@]12C[C@H](CC(=O)N3CCN(C(=O)C4CC4)CC3)C(=O)N(CCC3=CCCCC3)C1=C[C@H](C1CCCC1)O[C@@H]2C	1.1	0.8	5.4	.	.	.
SMILES	SIAE primary	ABHD4 inh	PRMT1 FP inh	HTRA1 inhibitor	JMJD2C inh	HTRA1 conf
Nn1cnnc1N/N=C/c1cc(Br)cc(Br)c1O	-1.0	12.5	3.1	52.8*	4.8	51.1*
COC(=O)[C@]12C[C@H](CC(=O)N3CCSCC3)C(=O)N(Cc3ccco3)C1=C[C@H](C(C)(C)C)O[C@@H]2C	-4.0	5.0	5.1	.	.	.
O=c1cc(CN2CCCCC2)c2ccccc2o1	6.7	-2.2	-1.9	.	.	.
Oc1ccccc1N=Nc1ccccc1O	16.7	20.2	4.5	66.2*	21.4	59.3*
COc1ccc(-c2c[n+]3c4n2CCCCC4=C(c2ccc(Br)cc2)C3)cc1	-0.1	1.9	1.4	52.4*	2.3	20.5
Cc1ccc(O)c(/C=N/NC(=O)c2[nH]ncc2Br)c1	1.0	-0.8	-1.3	2.0	8.5	.
COC(=O)CCC(=O)OC1(C)C(=O)C2=CN(Cc3ccccc3)C(c3ccc(OC)cc3)=CC2=C(Br)C1=O (stereo not drawn)	1.0	13.8	5.5	60.0*	-0.9	62.6*
O=[N+]([O-])c1ccc(N/N=C/c2cccc(O)c2O)cc1	11.9	21.0	10.0	63.8*	23.3	45.7*
COC1=CC(=O)C(O)=C(CCCCCCC/C=C/CCCCCCCC2=C(O)C(=O)C=C(OC)C2=O)C1=O	.	.	.	64.4*	-5.1	93.5*
CSCCCNC(=O)CN1C(=O)C2CCCCN2C(=O)c2ccccc21 (stereo not drawn)	11.4	6.0	-5.4	.	.	.
COc1ccc(N=Cc2cc(Cc3ccccc3Cl)cc([N+](=O)[O-])c2O)cc1OC	.	.	.	12.2	1.0	.
COc1ccc2c(c1)CN1CN(Cc3ccccc3)S(=O)(=O)CC21 (stereo not drawn)	-0.1	-3.2	2.4	.	.	.
CN1CCc2cccc3c2[C@@H]1Cc1ccc(O)c(O)c1-3	.	.	.	49.1*	?	53.3*
Cc1cc(C)c(O)c(CN(C)Cc2cc(Cl)cc(Cl)c2O)c1	9.0	5.4	2.4	62.5*	.	55.1*
O=c1oc2ccccc2cc1-c1nc2ccccc2o1	-6.2	3.7	-1.8	-7.0	4.8	.
CCCNC(=O)C1(C)CCCN(C(=O)COc2ccc(C(C)(C)C)cc2)C1 (stereo not drawn)	-4.8	-3.7	3.5	.	.	.
O=c1cc(-c2ccc(O)cc2)oc2c(-c3c(O)cc(O)c4c(=O)cc(-c5ccc(O)cc5)oc34)c(O)cc(O)c12	-24.0	-15.0	-0.2	52.7*	.	50.0*
Cc1[nH]c2c(C)cccc2c1CCNC(=O)c1ccc2c(c1[N+](=O)[O-])C(=O)c1ccccc1C2=O	5.2	7.0	-3.7	41.7*	1.8	43.5*
CC(=O)NC(c1ccccc1)c1cc([N+](=O)[O-])c2cccnc2c1O (stereo not drawn)	4.6	21.6	13.2	52.9*	11.7	68.8*
Nc1cc([N+](=O)[O-])cc2oc(-c3ccccc3)cc12	3.2	22.5	8.4	45.4*	-1.4	38.4*
CC(C)(C)c1ccc(OCc2ccc(C(=O)N/N=C/c3ccc(O)c(O)c3)cc2)cc1	13.5	24.9	-3.4	45.3*	13.7	81.5*
CCCn1cnc2c(oc3ccccc32)c1=O	0.8	-2.8	0.0	3.3	0.3	.
Cc1cccc2cc(-c3ccccc3)c(-c3ccccc3)c[n+]12	1.1	17.4	3.9	56.1*	-0.3	74.1*
